Experimental data: ChEMBL document CHEMBL4825669, “Synthesis, Molecular Pharmacology, and Structure-Activity Relationships of 3-(Indanoyl)indoles as Selective Cannabinoid Type 2 Receptor Antagonists” (J Med Chem, 2021)

Tests used:
Cannabinoid receptor 1 [1] = target: T1, Cannabinoid receptor 1 (Homo sapiens, UniProt P21554); test: Displacement of [3H]-CP55940 from human CB1 receptor expressed in CHO cells at 1 uM incubated for 90 mins by liquid scintillation spectrophotometry relative to control; type: cell-based
Outline: (§1)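 Membrane protein was 100 μg for CHO-hCB1 and 50 μg for CHO-hCB2. Incubation 90 min at room temperature. Nonspecific binding set with 10 μM WIN-55,212-2. Stopped by GF/B filtration with three ice-cold washes, then liquid scintillation counting.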

Cannabinoid receptor 2 [2] = target: T2, Cannabinoid receptor 2 (Homo sapiens, UniProt P34972); test: Displacement of [3H]-CP55940 from human CB2 receptor expressed in CHO cells at 1 uM incubated for 90 mins by liquid scintillation spectrophotometry relative to control; type: cell-based; outline: as §1
Cannabinoid receptor 1 [3] = target: T1, Cannabinoid receptor 1; test: Displacement of [3H]-CP55940 from human CB1 receptor expressed in CHO cells incubated for 90 mins by liquid scintillation spectrophotometry relative to control; type: cell-based; outline: as §1
Cannabinoid receptor 2 [4] = target: T2, Cannabinoid receptor 2; test: Displacement of [3H]-CP55940 from human CB2 receptor expressed in CHO cells incubated for 90 mins by liquid scintillation spectrophotometry relative to control; type: cell-based; outline: as §1
Cannabinoid receptor 1 [5] = target: T1, Cannabinoid receptor 1; test: Binding affinity to human CB1 receptor assessed as free binding energy; type: cell-based; conditions: CHO, filed as antagonist
Cannabinoid receptor 2 [6] = target: T2, Cannabinoid receptor 2; test: Binding affinity to human CB2 receptor assessed as free binding energy; type: cell-based; conditions: CHO, filed as antagonist
CHO = test: Selectivity index, ratio of Ki for human CB1 receptor expressed in CHO cells to Ki for human CB2 receptor expressed in CHO cells; type: cell-based
Cannabinoid receptor 2 [7] = target: T2, Cannabinoid receptor 2; test: Antagonist activity at human CB2 receptor expressed in CHO cell membrane assessed as stimulation of [35S]GTPgammaS binding at 10 uM by liquid scintillation spectrophotometry; type: functional, cell membranes; design: scale not given: the % may be the effect or the level left
Outline: (§2)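 CHO cell membranes expressing hCB2, 25 or 50 µg protein, incubated in triplicate with 0.1 nM [35S]GTPγS. Buffer: 20 mM HEPES, 100 mM NaCl, 10 mM MgCl2, 0.05% BSA, 20 units/L adenosine deaminase. Reaction 30 min at 30 °C, stopped by filtration on GF/B with ice-cold washes, counted by liquid scintillation. Nonspecific binding set with 10 μM unlabelled GTPγS.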

Cannabinoid receptor 2 [8] = target: T2, Cannabinoid receptor 2; test: Antagonist activity at human CB2 receptor expressed in CHO cell membrane assessed as reduction in CP55940-induced [35S]GTPgammaS binding by liquid scintillation spectrophotometry; type: functional, cell membranes; outline: as §2

T2 sequence (P34972 whole entry): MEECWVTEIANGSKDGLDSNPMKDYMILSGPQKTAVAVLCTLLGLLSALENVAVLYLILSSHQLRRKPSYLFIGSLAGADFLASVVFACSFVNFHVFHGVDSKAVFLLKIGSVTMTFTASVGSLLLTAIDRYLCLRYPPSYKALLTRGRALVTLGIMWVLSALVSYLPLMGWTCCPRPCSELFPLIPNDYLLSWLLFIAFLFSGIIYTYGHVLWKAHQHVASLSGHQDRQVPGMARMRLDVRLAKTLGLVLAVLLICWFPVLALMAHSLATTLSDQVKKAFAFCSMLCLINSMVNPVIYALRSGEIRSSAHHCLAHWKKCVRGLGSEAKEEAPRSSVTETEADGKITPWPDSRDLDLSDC
T1 sequence (P21554 whole entry): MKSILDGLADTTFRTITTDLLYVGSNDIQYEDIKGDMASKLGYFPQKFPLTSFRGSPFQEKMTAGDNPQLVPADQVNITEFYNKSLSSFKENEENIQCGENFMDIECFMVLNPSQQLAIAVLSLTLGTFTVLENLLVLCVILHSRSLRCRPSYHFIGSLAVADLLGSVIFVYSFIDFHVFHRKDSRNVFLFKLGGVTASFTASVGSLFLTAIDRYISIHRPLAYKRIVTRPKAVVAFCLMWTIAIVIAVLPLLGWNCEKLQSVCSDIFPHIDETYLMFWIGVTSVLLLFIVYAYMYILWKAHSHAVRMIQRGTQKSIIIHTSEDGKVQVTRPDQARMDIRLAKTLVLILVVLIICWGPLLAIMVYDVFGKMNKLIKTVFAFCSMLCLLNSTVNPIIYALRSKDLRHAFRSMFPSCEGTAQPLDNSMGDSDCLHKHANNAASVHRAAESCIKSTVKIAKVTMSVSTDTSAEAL

Compound	Activity (Cannabinoid receptor 1 [1])	Activity (Cannabinoid receptor 2 [2]; filed as antagonist)	Activity (Cannabinoid receptor 1 [1]; filed as antagonist)	Activity (Cannabinoid receptor 2 [7]; filed as antagonist)	further results
Cc1c(C(=O)c2ccc3c(c2)CC(C)(C)C3)c2ccccc2n1Cc1ccccc1	18.1%	51.2%	–	–	–
CCCCCn1cc(C(=O)c2cccc3c2CC(C)(C)C3)c2ccccc21	–	94.1%	85.7%	134%	Ki (Cannabinoid receptor 1 [3]): 1.46 nM; Ki (Cannabinoid receptor 2 [4]): 1.36 nM; deltaG (Cannabinoid receptor 1 [5]): -12.1 kcal/mol; deltaG (Cannabinoid receptor 2 [6]): -12.2 kcal/mol; Selectivity Index (CHO): 1.1
CCOC(=O)Cn1cc(C(=O)c2ccc3c(c2)CC(C)(C)C3)c2ccccc21	19.4%	–	–	–	Activity (Cannabinoid receptor 2 [2]): 18%
CCCCn1cc(C(=O)c2ccc3c(c2)CC(C)(C)C3)c2ccccc21	–	92.9%	82.7%	102%	–
CCCn1c(C)c(C(=O)c2ccc3c(c2)CC(C)(C)C3)c2ccccc21	44.4%	73.9%	–	–	–
CCCCCn1c(C)c(C(=O)c2ccc3c(c2)CC(C)(C)C3)c2ccccc21	–	83.6%	53.8%	–	–
CCCCCCn1cc(C(=O)c2ccc3c(c2)CC(C)(C)C3)c2ccccc21	–	83.6%	79.1%	102%	–
CC(C)Cn1cc(C(=O)c2ccc3c(c2)CC(C)(C)C3)c2ccccc21	–	83.1%	422%	–	–
CC/C=C\Cn1cc(C(=O)c2ccc3c(c2)CC(C)(C)C3)c2ccccc21	–	86.4%	60.7%	106%	–
COc1ccc(C(=O)c2c(C)n(CCN3CCOCC3)c3cc(I)ccc23)cc1	–	–	–	–	Activity (Cannabinoid receptor 2 [7]): 67%
CCC#CCn1c(C)c(C(=O)c2ccc3c(c2)CC(C)(C)C3)c2ccccc21	16.4%	–	–	–	Activity (Cannabinoid receptor 2 [2]): 30.2%
CC1(C)Cc2ccc(C(=O)c3cn(Cc4ccc(F)cc4)c4ccccc34)cc2C1	–	92.3%	88%	90%	–
Cn1cc(C(=O)c2ccc3c(c2)CC(C)(C)C3)c2ccccc21	10.8%	–	–	–	Activity (Cannabinoid receptor 2 [2]): 23.9%
CCCCCn1cc(C(=O)c2ccc3c(c2)CC(C)(C)C3)c2ccccc21	–	99.8%	93.4%	108%	Ki (Cannabinoid receptor 1 [3]): 38.8 nM; Ki (Cannabinoid receptor 2 [4]): 4.9 nM; deltaG (Cannabinoid receptor 1 [5]): -10.2 kcal/mol; deltaG (Cannabinoid receptor 2 [6]): -11.5 kcal/mol; Selectivity Index (CHO): 7.9; IC50 (Cannabinoid receptor 2 [8]): 1800 nM; Kb (Cannabinoid receptor 2 [8]; filed as antagonist): 9.7 nM
C#CCCCn1c(C)c(C(=O)c2ccc3c(c2)CC(C)(C)C3)c2ccccc21	41.9%	93.1%	–	121%	Ki (Cannabinoid receptor 1 [3]): 1900 nM; Ki (Cannabinoid receptor 2 [4]): 62.5 nM; deltaG (Cannabinoid receptor 1 [5]): -7.85 °C; deltaG (Cannabinoid receptor 2 [6]): -9.89
CC/C=C/Cn1c(C)c(C(=O)c2ccc3c(c2)CC(C)(C)C3)c2ccccc21	35.1%	73.7%	–	–	–

Compound	Activity (Cannabinoid receptor 1 [1])	Activity (Cannabinoid receptor 2 [2]; filed as antagonist)	Activity (Cannabinoid receptor 1 [1]; filed as antagonist)	Activity (Cannabinoid receptor 2 [7]; filed as antagonist)	further results
CC/C=C/Cn1cc(C(=O)c2ccc3c(c2)CC(C)(C)C3)c2ccccc21	–	86.9%	84.2%	81%	–
CC1(C)Cc2ccc(C(=O)c3c[nH]c4ccccc34)cc2C1	9.4%	–	–	–	Activity (Cannabinoid receptor 2 [2]): 22.2%
C=CCn1cc(C(=O)c2ccc3c(c2)CC(C)(C)C3)c2ccccc21	16%	60.6%	–	–	–
C#CCn1c(C)c(C(=O)c2ccc3c(c2)CC(C)(C)C3)c2ccccc21	–	63%	51.9%	–	–
C=CCCCn1cc(C(=O)c2ccc3c(c2)CC(C)(C)C3)c2ccccc21	–	95.2%	80%	92%	Ki (Cannabinoid receptor 1 [3]): 152 nM; Ki (Cannabinoid receptor 2 [4]): 15.6 nM; deltaG (Cannabinoid receptor 1 [5]): -9.36 °C; deltaG (Cannabinoid receptor 2 [6]): -10.7
C#CCCCn1cc(C(=O)c2ccc3c(c2)CC(C)(C)C3)c2ccccc21	–	92.8%	71%	96%	Ki (Cannabinoid receptor 1 [3]): 325 nM; Ki (Cannabinoid receptor 2 [4]): 24 nM; deltaG (Cannabinoid receptor 1 [5]): -8.91 °C; deltaG (Cannabinoid receptor 2 [6]): -10.5
CCCn1cc(C(=O)c2ccc3c(c2)CC(C)(C)C3)c2ccccc21	47.4%	90.5%	–	99%	Ki (Cannabinoid receptor 1 [3]): 2560 nM; Ki (Cannabinoid receptor 2 [4]): 130 nM; deltaG (Cannabinoid receptor 1 [5]): -7.68 kcal/mol; deltaG (Cannabinoid receptor 2 [6]): -9.45 kcal/mol; Selectivity Index (CHO): 19.7
CCC#CCn1cc(C(=O)c2ccc3c(c2)CC(C)(C)C3)c2ccccc21	–	65.9%	55.6%	–	–
CCCCCn1cc(C(=O)c2cccc3ccccc23)c2ccccc21	–	–	–	–	Ki (Cannabinoid receptor 1 [3]): 9 nM; Ki (Cannabinoid receptor 2 [4]): 2.94 nM; Selectivity Index (CHO): 3.1
CCCCCCn1c(C)c(C(=O)c2ccc3c(c2)CC(C)(C)C3)c2ccccc21	26.2%	55%	–	–	–
CC/C=C\Cn1c(C)c(C(=O)c2ccc3c(c2)CC(C)(C)C3)c2ccccc21	43%	82.9%	–	–	–
C=CCCCn1c(C)c(C(=O)c2ccc3c(c2)CC(C)(C)C3)c2ccccc21	38.6%	86.4%	–	–	–
C#CCn1cc(C(=O)c2ccc3c(c2)CC(C)(C)C3)c2ccccc21	33.4%	56%	–	–	–
CCCCn1c(C)c(C(=O)c2ccc3c(c2)CC(C)(C)C3)c2ccccc21	43.5%	85.4%	–	–	–
Cc1c(C(=O)c2ccc3c(c2)CC(C)(C)C3)c2ccccc2n1Cc1ccc(F)cc1	38.4%	–	–	–	Activity (Cannabinoid receptor 2 [2]): 48.8%
CC1(C)Cc2ccc(C(=O)c3cn(Cc4ccccc4)c4ccccc34)cc2C1	–	84.6%	69.2%	87%	–
